From ChEMBL document CHEMBL1125014, “Synthesis and structure-activity relationships of new 9-N-alkyl derivatives of 9(S)-erythromycylamine” (1990)
Values after ≈ are worked out from the molar mass of the structure shown.

Legend:
[1] = system: Haemophilus influenzae; assay: MIC value was measured against haemophilus influenzae CL; format: functional
[2] = system: Mus musculus; assay: ED50 value was measured by sc administration against streptococcus pyogenes infection in mice (in vivo, in experiment 1); format: functional
Method in brief: (§1)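 Infected mice were dosed orally or subcutaneously at 1 and 5 h postinfection, 0.25 mL of antibiotic solution in 10% aqueous ethanol per dose. Tartaric acid was added where needed for solubility. Several dose concentrations were tested to give the ED50.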

[3] = system: Mus musculus; assay: ED50 value was measured by po administration against streptococcus pyogenes infection in mice (in vivo, in experiment 1); format: functional; method in brief: as §1
[4] = system: Mus musculus; assay: ED50 value was measured by po administration against streptococcus pyogenes infection in mice (in vivo, in experiment 3); format: functional; details: Mus musculus, po; read-out: ED50
[5] = system: Mus musculus; assay: ED50 value was measured by sc administration against staphylococcus aureus infection in mice (in vivo, in experiment 1); format: functional; method in brief: as §1
[6] = system: Mus musculus; assay: ED50 value was measured by sc administration against staphylococcus aureus infection in mice (in vivo, in experiment 3); format: functional; details: Mus musculus, sc; read-out: ED50
[7] = system: Mus musculus; assay: ED50 value was measured by sc administration against streptococcus pneumoniae infection in mice (in vivo, in experiment 1); format: functional; method in brief: as §1
[8] = system: Mus musculus; assay: ED50 value was measured by sc administration against streptococcus pneumoniae infection in mice (in vivo, in experiment 3); format: functional; details: Mus musculus, sc; read-out: ED50
[9] = system: Staphylococcus aureus; assay: Effective dose against mice infected with Staphylococcus aureus after peroral administration (in vivo); format: functional; details: in Mus musculus, po
[10] = system: Streptococcus pneumoniae; assay: Effective dose against mice infected with streptococcus pneumoniae after peroral administration (in vivo); format: functional; details: in Mus musculus, po
[11] = system: Streptococcus pyogenes; assay: Effective dose against mice infected with streptococcus pyogenes after peroral administration (in vivo); format: functional; details: in Mus musculus, po
[12] = system: Mus musculus; assay: ED50 value was measured by po administration against staphylococcus aureus infection in mice (in vivo, in experiment 1); format: functional; method in brief: as §1
[13] = system: Mus musculus; assay: ED50 value was measured by po administration against staphylococcus aureus infection in mice (in vivo, in experiment 3); format: functional; details: Mus musculus, po; read-out: ED50
[14] = system: Mus musculus; assay: ED50 value was measured by po administration against streptococcus pneumoniae infection in mice (in vivo, in experiment 1); format: functional; method in brief: as §1
[15] = system: Mus musculus; assay: ED50 value was measured by po administration against streptococcus pneumoniae infection in mice (in vivo, in experiment 3); format: functional; details: Mus musculus, po; read-out: ED50
[16] = system: Mus musculus; assay: Plasma concentration in mice was determined by subcutaneous administration, 20 mg/kg at 1 hr; format: functional, organism-based; design: dose 20 mg/kg
Method in brief: (§2)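 Mice given 20 mg/kg orally or subcutaneously; peripheral plasma sampled at 5, 20 and 40 min and at 1, 2 and 4 h after dosing. Microbiological assay used Micrococcus luteus seeded in Antibiotic Medium 1, with zone sizes converted by the compound's own standard curve. Each value is the average of five mice per time point.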

[17] = system: Mus musculus; assay: Plasma concentration in mice was determined by subcutaneous administration, 20 mg/kg at 20 min; format: functional, organism-based; design: dose 20 mg/kg; method in brief: as §2
[18] = system: Mus musculus; assay: Plasma concentration in mice was determined by subcutaneous administration, 20 mg/kg at 40 min; format: functional, organism-based; design: dose 20 mg/kg; method in brief: as §2
[19] = system: Mus musculus; assay: Plasma concentration in mice was determined by subcutaneous administration, 20 mg/kg at 4 hr; format: functional, organism-based; design: dose 20 mg/kg; method in brief: as §2
[20] = system: Mus musculus; assay: Plasma concentration in mice was determined by subcutaneous administration, 20 mg/kg at 5 min; format: functional, organism-based; design: dose 20 mg/kg; method in brief: as §2
[21] = species: Rattus norvegicus; assay: Fluid concentration in urine was determined in rats at 6 hr; format: functional
Method in brief: (§3)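 Rats dosed by gavage at 20 mg/kg; lung, liver, kidney, urine and serum sampled at 0.5, 1, 2, 4 and 6 h after dosing. Antibiotic measured by microbiological assay with Micrococcus luteus seeded in Antibiotic Medium 1. Zone sizes were read against the standard curve for the same compound. Each value is the average of three rats per time point.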

[22] = species: Rattus norvegicus; assay: Fluid concentration in liver tissue was determined in rats at 0.5 h; format: functional
Method in brief: (§4)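 Rats were gavaged at 20 mg/kg and tissues sampled 0.5–6 h after dosing. Drug was assayed microbiologically with Micrococcus luteus seeded in Antibiotic Media 1. Zone sizes were read against each compound's own standard curve. Values are the mean of three rats per time point, in μg/g.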

[23] = species: Rattus norvegicus; assay: Fluid concentration in liver tissue was determined in rats at 1 h; format: functional; method in brief: as §3
[24] = species: Rattus norvegicus; assay: Fluid concentration in liver tissue was determined in rats at 4 hr; format: functional; method in brief: as §3
[25] = species: Rattus norvegicus; assay: Fluid concentration in lung tissue was determined in rats at 0.5 h; format: functional; method in brief: as §3
[26] = species: Rattus norvegicus; assay: Fluid concentration in lung tissue was determined in rats at 1 h; format: functional; method in brief: as §3
[27] = species: Rattus norvegicus; assay: Fluid concentration in lung tissue was determined in rats at 2 h; format: functional; method in brief: as §3
[28] = species: Rattus norvegicus; assay: Fluid concentration in lung tissue was determined in rats at 4 h; format: functional; method in brief: as §3
[29] = species: Rattus norvegicus; assay: Fluid concentration in lung tissue was determined in rats at 6 h; format: functional; method in brief: as §3
[30] = species: Rattus norvegicus; assay: Fluid concentration in serum was determined in rats at 0.5 hr; format: functional; method in brief: as §3
[31] = species: Rattus norvegicus; assay: Fluid concentration in serum was determined in rats at 4 hr; format: functional; method in brief: as §3
[32] = species: Rattus norvegicus; assay: Fluid concentration in serum was determined in rats at 6 hr; format: functional; method in brief: as §3
[33] = system: Rattus norvegicus; assay: Plasma concentration in rats was determined by oral administration, 20 mg/kg at 2 hr; format: functional, organism-based; design: dose 20 mg/kg
Method in brief: (§5)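 Peripheral plasma antibiotic levels in rats given 20 mg/kg orally or subcutaneously. Plasma was sampled at timed points after dosing. Levels were measured by microbiological agar assay with Micrococcus luteus seeded in Antibiotic Media 1, reading zone sizes, and were calculated from a standard curve for the appropriate compound. Each value is the average of three rats per time point, in μg/mL.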

[34] = system: Rattus norvegicus; assay: Plasma concentration in rats was determined by oral administration, 20 mg/kg at 40 min; format: functional, organism-based; design: dose 20 mg/kg; method in brief: as §5
[35] = system: Rattus norvegicus; assay: Plasma concentration in rats was determined by oral administration, 20 mg/kg at 8 hr; format: functional, organism-based; design: dose 20 mg/kg; method in brief: as §5
[36] = system: Streptococcus pneumoniae; assay: MIC value measured against streptococcus pneumoniae Park1; format: functional
[37] = system: Staphylococcus aureus; assay: MIC value measured against staphylococcus aureus X1; format: functional
[38] = system: Streptococcus pyogenes; assay: MIC value measured against streptococcus pyogenes C203; format: functional
[39] = system: Mus musculus; assay: Plasma concentration in mice was determined by subcutaneous administration, 20 mg/kg at 2 hr; format: functional, organism-based; design: dose 20 mg/kg; method in brief: as §2
[40] = system: Staphylococcus epidermidis; assay: microbe, parasite or virus in culture; format: functional
[41] = species: Rattus norvegicus; assay: Fluid concentration in kidney tissue was determined in rats at 1 hr; format: functional; method in brief: as §4
[42] = species: Rattus norvegicus; assay: Fluid concentration in serum was determined in rats at 2 hr; format: functional; method in brief: as §3
[43] = species: Rattus norvegicus
[44] = species: Rattus norvegicus; remark: listed apart in the source
[45] = species: Rattus norvegicus; remark: listed apart in the source
[46] = species: Rattus norvegicus; remark: listed apart in the source

Compound: CC[C@H]1OC(=O)[C@H](C)[C@@H](O[C@H]2C[C@@](C)(OC)[C@@H](O)[C@H](C)O2)[C@H](C)[C@@H](O[C@@H]2O[C@H](C)C[C@H](N(C)C)[C@H]2O)[C@](C)(O)C[C@@H](C)C(=O)[C@H](C)[C@@H](O)[C@]1(C)O [ERYTHROMYCIN]
- MIC [1]: 1 µg/mL (≈ 1.36 µM)
- ED50 [2]: 2.5 mg/kg
- ED50 [3]: 18 mg/kg
- ED50 [4]: 12 mg/kg
- ED50 [5]: 1.6 mg/kg
- ED50 [6]: 4.1 mg/kg
- ED50 [7]: 2.7 mg/kg
- ED50 [8]: 3.5 mg/kg
- ED50 [9]: 41 mg/kg
- ED50 [10]: 44 mg/kg
- ED50 [11]: 21 mg/kg
- ED50 [12]: 15 mg/kg
- ED50 [13]: 71 mg/kg
- ED50 [14]: 14 mg/kg
- ED50 [15]: > 100 mg/kg
- Plasma concentration [16]: 4.26 µg/mL
- Plasma concentration [17]: 5.96 µg/mL
- Plasma concentration [18]: 4.36 µg/mL
- Plasma concentration [19]: 0 µg/mL
- Plasma concentration [20]: 5.84 µg/mL
- Activity [21]: 0.35 µg/mL
- Activity [22]: 0.15 µg/mL
- Activity [23]: 0.03 µg/mL
- Activity [24]: 0 µg/mL
- Activity [25]: 1 µg/mL
- Activity [26]: 0.4 µg/mL
- Activity [27]: 0.04 µg/mL
- Activity [28]: 0.03 µg/mL
- Activity [29]: 0.04 µg/mL
- Activity [30]: 0.01 µg/mL
- Activity [31]: 0 µg/mL
- Activity [32]: 0 µg/mL
- Plasma concentration [33]: 0.03 µg/mL
- Plasma concentration [34]: 0.11 µg/mL
- Plasma concentration [35]: 0.01 µg/mL
- MIC [36]: 0.008 µg/mL (≈ 0.0109 µM)
- MIC [37]: 0.12 µg/mL (≈ 0.164 µM)
- MIC [38]: 0.015 µg/mL (≈ 0.0204 µM)
- Plasma concentration [39]: 0.01 µg/mL
- MIC [40]: 0.06 µg/mL (≈ 0.0818 µM)
- Activity [41]: 0.15 µg/mL
- Activity [42]: 0 µg/mL
- Plasma concentration [43]: 4.2 µg/mL
- Plasma concentration [44]: 0 µg/mL
- Plasma concentration [45]: 0.48 µg/mL
- Plasma concentration [46]: 0.11 µg/mL
